# Reference: ChEMBL document CHEMBL1151442, “Genetic and phenotypic identification of fusidic acid-resistant mutants with the small-colony-variant phenotype in Staphylococcus aureus” (2007)
# Experiments:
# Assay type in all cases: functional
# Staphylococcus aureus [1] = experiment: Antibacterial activity against kanamycin-resistant and fusidic acid-susceptible Staphylococcus aureus AH417 harboring -1 frameshift mutation at nucleotide 422 in rplF gene after 18 to 24 hrs by Etest strip assay
# In short: (§1)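 Etest MIC: a single colony was suspended in 0.9% NaCl to 0.5 McFarland and swabbed over Mueller-Hinton agar. The strip was applied and plates were incubated at 37°C for 18 to 24 h until an SCV lawn grew.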
# Staphylococcus aureus [2] = experiment: Antibacterial activity against kanamycin-resistant Staphylococcus aureus AH362 (SCV-34) harboring TAA stop codon at nucleotide 282 in rplF gene after 18 to 24 hrs by Etest strip assay
# In short: (§2)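 SCVs of a Rifr 8325-4 derivative were selected on LA with KAN at 8, 16 or 24 μg/ml for 48 h at 37°C. They were purified at the same KAN level and screened on LA plus FA 1 μg/ml.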
# Staphylococcus aureus [3] = experiment: Antibacterial activity against kanamycin-resistant and fusidic acid-susceptible Staphylococcus aureus AH292 harboring Gly664Val mutation in fusA gene after 18 to 24 hrs by Etest strip assay; in short: as §1
# Staphylococcus aureus [4] = experiment: Antibacterial activity against kanamycin-resistant and fusidic acid-susceptible Staphylococcus aureus AH420 harboring deletion of nucleotide 72-80 in rplF gene after 18 to 24 hrs by Etest strip assay; in short: as §1
# Staphylococcus aureus [5] = experiment: Antibacterial activity against kanamycin-resistant and fusidic acid-susceptible Staphylococcus aureus AH298 harboring Gly664Val mutation in fusA gene after 18 to 24 hrs by Etest strip assay; in short: as §1
# Staphylococcus aureus [6] = experiment: Antibacterial activity against kanamycin-resistant Staphylococcus aureus AH339 (SCV-11) harboring -1 frameshift mutation at nucleotide 144 in rplF gene after 18 to 24 hrs by Etest strip assay; in short: as §2
# Staphylococcus aureus [7] = experiment: Antibacterial activity against kanamycin-resistant Staphylococcus aureus AH384 (SCV-56) harboring -1 frameshift mutation at nucleotide 221 in rplF gene after 18 to 24 hrs by Etest strip assay; in short: as §2
# Staphylococcus aureus [8] = experiment: Antibacterial activity against fusidic acid-resistant Staphylococcus aureus AH206 harboring Arg464Ser mutation in fusA gene after 18 to 24 hrs by Etest strip assay
# In short: (§3)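 Mutants of lab strain 8325-4 were selected on LA with FA 2 μg/ml for 48 h at 37°C and purified on selective medium. For the MIC, one colony was suspended in 0.9% NaCl to 0.5 McFarland and swabbed onto Mueller-Hinton agar. An Etest strip was applied and plates were incubated at 37°C for 18–24 h until the lawn was evident.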
# Staphylococcus aureus [9] = experiment: Antibacterial activity against fusidic acid-resistant Staphylococcus aureus AH188 harboring Gly664Ser mutation in fusA gene after 18 to 24 hrs by Etest strip assay; in short: as §3
# Staphylococcus aureus [10] = experiment: Antibacterial activity against kanamycin-resistant Staphylococcus aureus AH366 (SCV-38) harboring Pro114His mutation in fusA gene after 18 to 24 hrs by Etest strip assay; in short: as §2
# Staphylococcus aureus [11] = experiment: Antibacterial activity against fusidic acid-resistant Staphylococcus aureus AH190 harboring Arg464His mutation in fusA gene after 18 to 24 hrs by Etest strip assay; in short: as §3
# Staphylococcus aureus [12] = experiment: Antibacterial activity against kanamycin-resistant Staphylococcus aureus AH332 (SCV-4) harboring Ala655Glu mutation in fusA gene after 18 to 24 hrs by Etest strip assay; in short: as §2
# Staphylococcus aureus [13] = experiment: Antibacterial activity against fusidic acid-resistant Staphylococcus aureus AH207 harboring Thr385Asn mutation in fusA gene after 18 to 24 hrs by Etest strip assay; in short: as §3
# Staphylococcus aureus [14] = experiment: Antibacterial activity against kanamycin-resistant and fusidic acid-susceptible Staphylococcus aureus AH287 harboring Ala655Glu mutation in fusA gene after 18 to 24 hrs by Etest strip assay; in short: as §1
# Staphylococcus aureus [15] = experiment: Antibacterial activity against kanamycin-resistant Staphylococcus aureus AH380 (SCV-52) harboring -1 frameshift mutation at nucleotide 158 in rplF gene after 18 to 24 hrs by Etest strip assay; in short: as §2
# Staphylococcus aureus [16] = experiment: Antibacterial activity against kanamycin-resistant Staphylococcus aureus AH336 (SCV-8) harboring His438Asn mutation in fusA gene after 18 to 24 hrs by Etest strip assay; in short: as §2
# Staphylococcus aureus [17] = experiment: Antibacterial activity against kanamycin-resistant Staphylococcus aureus AH357 (SCV-29) harboring TAA stop codon at nucleotide 301 in rplF gene after 18 to 24 hrs by Etest strip assay; in short: as §2
# Staphylococcus aureus [18] = experiment: Antibacterial activity against kanamycin-resistant Staphylococcus aureus AH360 (SCV-32) harboring ATA start codon at nucleotide 3 in rplF gene after 18 to 24 hrs by Etest strip assay; in short: as §2
# Staphylococcus aureus [19] = experiment: Antibacterial activity against kanamycin-resistant and fusidic acid-susceptible Staphylococcus aureus AH296 harboring Gly664Ala mutation in fusA gene after 18 to 24 hrs by Etest strip assay; in short: as §1
# Staphylococcus aureus [20] = experiment: Antibacterial activity against fusidic acid-resistant Staphylococcus aureus AH187 harboring His457Tyr mutation in fusA gene after 18 to 24 hrs by Etest strip assay; in short: as §3
# Staphylococcus aureus [21] = experiment: Antibacterial activity against fusidic acid-resistant Staphylococcus aureus AH202 harboring CTG start codon at nucleotide 1 in rplF gene after 18 to 24 hrs by Etest strip assay; in short: as §3
# Staphylococcus aureus [22] = experiment: Antibacterial activity against kanamycin-resistant Staphylococcus aureus AH337 (SCV-9) harboring -1 frameshift mutation at nucleotide 220 in rplF gene after 18 to 24 hrs by Etest strip assay; in short: as §2
# Staphylococcus aureus [23] = experiment: Antibacterial activity against kanamycin-resistant Staphylococcus aureus AH331 (SCV-3) harboring Arg659His mutation in fusA gene after 18 to 24 hrs by Etest strip assay; in short: as §2
# Staphylococcus aureus [24] = experiment: Antibacterial activity against kanamycin-resistant Staphylococcus aureus AH370 (SCV-42) harboring TAA stop codon at nucleotide 229 in rplF gene after 18 to 24 hrs by Etest strip assay; in short: as §2
# Staphylococcus aureus [25] = experiment: Antibacterial activity against kanamycin-resistant Staphylococcus aureus AH386 (SCV-58) harboring -1 frameshift mutation at nucleotide 90 in rplF gene after 18 to 24 hrs by Etest strip assay; in short: as §2
# Staphylococcus aureus [26] = experiment: Antibacterial activity against fusidic acid-resistant Staphylococcus aureus AH199 harboring TAA stop codon at nucleotide 241 in rplF gene after 18 to 24 hrs by Etest strip assay; in short: as §3
# Staphylococcus aureus [27] = experiment: Antibacterial activity against kanamycin-resistant Staphylococcus aureus AH347 (SCV-19) harboring Arg659Ser mutation in fusA gene after 18 to 24 hrs by Etest strip assay; in short: as §2
# Staphylococcus aureus [28] = experiment: Antibacterial activity against kanamycin-resistant Staphylococcus aureus AH392 (SCV-64) harboring -1 frameshift mutation at nucleotide 383 in rplF gene after 18 to 24 hrs by Etest strip assay; in short: as §1
# Staphylococcus aureus [29] = experiment: Antibacterial activity against kanamycin-resistant Staphylococcus aureus AH352 (SCV-24) harboring -1 frameshift mutation at nucleotide 106 in rplF gene after 18 to 24 hrs by Etest strip assay; in short: as §2
# Staphylococcus aureus [30] = experiment: Antibacterial activity against fusidic acid-resistant Staphylococcus aureus AH197 harboring Leu456Phe mutation in fusA gene after 18 to 24 hrs by Etest strip assay; in short: as §3
# Staphylococcus aureus [31] = experiment: Antibacterial activity against kanamycin-resistant Staphylococcus aureus AH338 (SCV-10) harboring Arg464Cys mutation in fusA gene after 18 to 24 hrs by Etest strip assay; in short: as §2
# Staphylococcus aureus [32] = experiment: Antibacterial activity against kanamycin-resistant and fusidic acid-susceptible Staphylococcus aureus AH422 harboring +2 frameshift mutation at nucleotide 222 in rplF gene after 18 to 24 hrs by Etest strip assay; in short: as §1
compound,measurement,setting,value
CC(=O)O[C@H]1C[C@@]2(C)[C@@H](C[C@@H](O)[C@H]3[C@@]4(C)CC[C@@H](O)[C@@H](C)[C@@H]4CC[C@@]32C)/C1=C(\CCC=C(C)C)C(=O)O [FUSIDIC ACID],MIC,Staphylococcus aureus [1],24 µg/mL
same,MIC,Staphylococcus aureus [2],12 µg/mL
same,MIC,Staphylococcus aureus [3],6 µg/mL
same,MIC,Staphylococcus aureus [4],12 µg/mL
same,MIC,Staphylococcus aureus [5],6 µg/mL
same,MIC,Staphylococcus aureus [6],6 µg/mL
same,MIC,Staphylococcus aureus [7],24 µg/mL
same,MIC,Staphylococcus aureus [8],6 µg/mL
same,MIC,Staphylococcus aureus [9],4 µg/mL
same,MIC,Staphylococcus aureus [10],12 µg/mL
same,MIC,Staphylococcus aureus [11],6 µg/mL
same,MIC,Staphylococcus aureus [12],12 µg/mL
same,MIC,Staphylococcus aureus [13],4 µg/mL
same,MIC,Staphylococcus aureus [14],12 µg/mL
same,MIC,Staphylococcus aureus [15],6 µg/mL
same,MIC,Staphylococcus aureus [16],8 µg/mL
same,MIC,Staphylococcus aureus [17],12 µg/mL
same,MIC,Staphylococcus aureus [18],24 µg/mL
same,MIC,Staphylococcus aureus [19],3 µg/mL
same,MIC,Staphylococcus aureus [20],96 µg/mL
same,MIC,Staphylococcus aureus [21],4 µg/mL
same,MIC,Staphylococcus aureus [22],12 µg/mL
same,MIC,Staphylococcus aureus [23],8 µg/mL
same,MIC,Staphylococcus aureus [24],8 µg/mL
same,MIC,Staphylococcus aureus [25],24 µg/mL
same,MIC,Staphylococcus aureus [26],4 µg/mL
same,MIC,Staphylococcus aureus [27],12 µg/mL
same,MIC,Staphylococcus aureus [28],4 µg/mL
same,MIC,Staphylococcus aureus [29],4 µg/mL
same,MIC,Staphylococcus aureus [30],4 µg/mL
same,MIC,Staphylococcus aureus [31],2 µg/mL
same,MIC,Staphylococcus aureus [32],12 µg/mL
NC[C@H]1O[C@H](O[C@H]2[C@H](O)[C@@H](O[C@H]3O[C@H](CO)[C@@H](O)[C@H](N)[C@H]3O)[C@H](N)C[C@@H]2N)[C@H](O)[C@@H](O)[C@@H]1O [KANAMYCIN],MIC,Staphylococcus aureus [1],256 µg/mL
same,MIC,Staphylococcus aureus [2],128 µg/mL
same,MIC,Staphylococcus aureus [3],32 µg/mL
same,MIC,Staphylococcus aureus [4],256 µg/mL
same,MIC,Staphylococcus aureus [5],32 µg/mL
same,MIC,Staphylococcus aureus [6],64 µg/mL
same,MIC,Staphylococcus aureus [7],128 µg/mL
same,MIC,Staphylococcus aureus [8],6 µg/mL
same,MIC,Staphylococcus aureus [9],24 µg/mL
same,MIC,Staphylococcus aureus [10],12 µg/mL
same,MIC,Staphylococcus aureus [11],4 µg/mL
same,MIC,Staphylococcus aureus [12],12 µg/mL
same,MIC,Staphylococcus aureus [13],3 µg/mL
same,MIC,Staphylococcus aureus [14],16 µg/mL
same,MIC,Staphylococcus aureus [15],4 µg/mL
same,MIC,Staphylococcus aureus [16],16 µg/mL
same,MIC,Staphylococcus aureus [17],96 µg/mL
same,MIC,Staphylococcus aureus [18],96 µg/mL
same,MIC,Staphylococcus aureus [19],16 µg/mL
same,MIC,Staphylococcus aureus [20],3 µg/mL
same,MIC,Staphylococcus aureus [21],8 µg/mL
same,MIC,Staphylococcus aureus [22],96 µg/mL
same,MIC,Staphylococcus aureus [23],16 µg/mL
same,MIC,Staphylococcus aureus [24],8 µg/mL
same,MIC,Staphylococcus aureus [25],256 µg/mL
same,MIC,Staphylococcus aureus [26],8 µg/mL
same,MIC,Staphylococcus aureus [27],12 µg/mL
same,MIC,Staphylococcus aureus [28],12 µg/mL
same,MIC,Staphylococcus aureus [29],6 µg/mL
same,MIC,Staphylococcus aureus [30],6 µg/mL
same,MIC,Staphylococcus aureus [31],48 µg/mL
same,MIC,Staphylococcus aureus [32],128 µg/mL
CN[C@@H]1[C@H](O[C@H]2[C@H](O[C@H]3[C@H](O)[C@@H](O)[C@H](N=C(N)N)[C@@H](O)[C@@H]3N=C(N)N)O[C@@H](C)[C@]2(O)C=O)O[C@@H](CO)[C@H](O)[C@H]1O [STREPTOMYCIN],MIC,Staphylococcus aureus [1],256 µg/mL
same,MIC,Staphylococcus aureus [2],256 µg/mL
same,MIC,Staphylococcus aureus [3],16 µg/mL
same,MIC,Staphylococcus aureus [4],256 µg/mL
same,MIC,Staphylococcus aureus [5],6 µg/mL
same,MIC,Staphylococcus aureus [6],128 µg/mL
same,MIC,Staphylococcus aureus [7],256 µg/mL
same,MIC,Staphylococcus aureus [8],8 µg/mL
same,MIC,Staphylococcus aureus [9],16 µg/mL
same,MIC,Staphylococcus aureus [10],24 µg/mL
same,MIC,Staphylococcus aureus [11],8 µg/mL
same,MIC,Staphylococcus aureus [12],12 µg/mL
same,MIC,Staphylococcus aureus [13],12 µg/mL
same,MIC,Staphylococcus aureus [14],48 µg/mL
same,MIC,Staphylococcus aureus [15],24 µg/mL
same,MIC,Staphylococcus aureus [16],12 µg/mL
same,MIC,Staphylococcus aureus [17],256 µg/mL
same,MIC,Staphylococcus aureus [18],192 µg/mL
same,MIC,Staphylococcus aureus [19],8 µg/mL
same,MIC,Staphylococcus aureus [20],6 µg/mL
same,MIC,Staphylococcus aureus [21],16 µg/mL
same,MIC,Staphylococcus aureus [22],256 µg/mL
same,MIC,Staphylococcus aureus [23],24 µg/mL
same,MIC,Staphylococcus aureus [24],24 µg/mL
same,MIC,Staphylococcus aureus [25],96 µg/mL
same,MIC,Staphylococcus aureus [26],16 µg/mL
same,MIC,Staphylococcus aureus [27],32 µg/mL
same,MIC,Staphylococcus aureus [28],16 µg/mL
same,MIC,Staphylococcus aureus [29],24 µg/mL
same,MIC,Staphylococcus aureus [30],8 µg/mL
same,MIC,Staphylococcus aureus [31],24 µg/mL
same,MIC,Staphylococcus aureus [32],32 µg/mL
